From PubChem
Shown are actives, neighbours in structure and some others; about 3.7% of the full set was active somewhere.
KCNQ1 pot: potentiates or activates the human KCNQ1 potassium channel | hit rate 0.35% among 310,000 | AID 2648 | B-score at 10 µM | P51787 | CHO-K1 KCNQ1, thallium flux FluxOR fluorescence; active compounds read high;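 active means fluorescence ratio B-score, a plate-corrected score, at least three library SD, with initial intensity B-score within 5 SD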
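assay system = CHO-K1 cells stably expressing KCNQ1 | medium = assay buffer, equal DMSO in all wells | timing = 37 °C overnight plating, 90-min dark dye load, 20-min compound pretreatment | measured by = kinetic FluxOR thallium fluorescence, 10-s 1-Hz baseline, 110-s post-stimulus read | measure = fluorescence change relative to baseline, converted to B score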
KCNK9 block: blocks the human KCNK9 two-pore domain potassium channel; hit rate 1.2% among 310,000; HEK293 KCNK9, FluxOR thallium flux fluorescence; active compounds read low; B-score at 10 µM; Q9NPC2; AID 488922;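 active means ratio B-score over 3 SD below the library mean, with starting fluorescence within 5 SD of its mean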;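 further: negative B-score means less thallium flux so channel inhibition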
hERG rescue: shields human hERG channel from block by proarrhythmic agents. Q12809. CHO-hERG, FluxOR thallium flux, dofetilide IC70 present. activation (rescue from dofetilide block), less the hit threshold, % at 10 µM. hit rate 0.51% among 310,000. AID 1511;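 active means activation above the mean of controls blocked by dofetilide plus 5 SD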;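 further: thallium influx through hERG after potassium depolarization seen as dye fluorescence rise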
KCNQ1 inh: human KCNQ1 channel inhibition; hit rate 1.3% among 310,000; P51787; B-score at 10 µM; CHO-K1 KCNQ1, FluxOR thallium flux fluorescence; active compounds read high;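 active means compounds whose thallium flux B-score, printed positive for inhibition, exceeds three library SD while starting fluorescence stays within three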;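 further: channel opened by potassium depolarization with thallium stimulus after 20 min compound exposure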
KCNK3 block: human KCNK3 channel inhibition, primary screen | O14649 | hit rate 0.84% among 340,000 | CHO-KCNK3 thallium flux, FluxOR fluorescence; active compounds read low | AID 602410 | B-score at 10 µM;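 active means B-score under library mean minus 4 SD, starting fluorescence ratio at most library mean plus 5 SD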;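 further: more negative B-score means stronger inhibition of thallium flux through KCNK3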
Kir21 block: Kir2.1 (mouse) channel inhibition; B-score at 10 µM; hit rate 0.85% among 310,000; AID 1672; P35561; HEK293-Kir2.1, FluxOR thallium flux fluorescence; active compounds read low;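 active means fluorescence ratio B-score at or below minus 3 SD of library scores, with starting-brightness B-score within 2 SD, cut at about -4.2 in these data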;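 further: channel flux triggered by added potassium and thallium sulfate stimulus; B-score of peak minus minimum fluorescence over baseline after thallium stimulus; more negative B-score means stronger Kir2.1 block with less thallium influx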
Of the large screens only hits and unclear results are named; the others gave an inactive call.

CN(C)CC(O)COc1cccc(OCC(O)CN(C)C)c1 (stereo unspecified)	none
CNc1nc(C)cc(C)c1S(=O)(=O)c1ccc(C)cc1	Kir21 block -5.8
CON/C=C(\C=Nc1ccccc1)c1ncc(C(F)(F)F)cc1Cl	KCNQ1 inh 7
COc1ccc(CC(=O)Nc2nc(C(C)(C)C)cs2)cc1	Kir21 block -8.25
C=CCOC(=O)/C(=C\c1cccc2ccccc12)NC(=O)c1ccccc1	none
Cc1ccc(C(OCC(O)CNC(CO)C(O)c2ccc([N+](=O)[O-])cc2)c2ccccc2)cc1 (stereo unspecified)	Kir21 block -5.2
COc1ccc(/C=N/NC(=O)c2ccccc2)cc1CN1CCN(c2ccc(F)cc2)CC1	none
CS(=O)(=O)N(CC(=O)NC1CCCC1)C1CCCCC1	hERG rescue 6.5
Cc1cccc(-n2ncc3c(N(C)Cc4ccccc4)ncnc32)c1	KCNK3 block -11
O=[N+]([O-])/C=C\c1ccc(N2CCCC2)c(F)c1	KCNK3 block -9.6
COc1ccc(S(=O)(=O)N(C)C)cc1NC(=O)Cc1cccs1	none
O=C(Nc1ccc(Cl)c([N+](=O)[O-])c1)C(Sc1ccccc1)c1ccccc1 (stereo unspecified)	KCNQ1 inh 11
S=c1[nH]nc(-c2cccc3ccccc23)n1-c1cccnc1	none
Cc1ccccc1OCC(=O)N=Nc1c(O)n(C)c2ccccc12	KCNQ1 pot 8
CCC(=O)c1ccc(OCC(=O)OCC(=O)N2c3ccccc3CC2C)cc1 (stereo unspecified)	none
O=C(NCc1ccco1)c1sc(=S)n2c1[nH]c(=O)c1ccccc12	KCNQ1 inh 7
CC(C)(C)NCCOCCOc1ccc(Cl)cc1C(C)(C)C	none
COC(=O)C(CCSC)NC(=O)C12CC3CC(CC(C3)C1)C2 (stereo unspecified)	none
COC(=O)C1Cc2c([nH]c3ccccc23)C2(CCN(Cc3ccccc3)CC2)N1 (stereo unspecified)	Kir21 block -6.8
Cc1ccc(OCC(O)CN2CCN(Cc3ccc4c(c3)OCO4)CC2)cc1C (stereo unspecified)	none
COc1ccc(/C=N/NC(=O)Nc2cccc3nsnc23)cc1OC	KCNK9 block -6.6
O=C1CC2(CCCCC2)Oc2ccc(F)cc21	none
Cc1ccc2c(c1)C1CN(C)CCC1N2C(=O)Nc1ccc(Cl)cc1 (stereo unspecified)	KCNQ1 inh 7
CN(CCC1CCCCO1)C(=O)c1cc(COc2ccc(F)cc2F)on1 (stereo unspecified)	none
Clc1ccc2[nH]c3c(NCCN4CCOCC4)ncnc3c2c1	none
CCOC(=O)c1cc(C)sc1NC(=O)CN1CCN(C(=O)c2ccco2)CC1	KCNQ1 pot 9
CC(C)n1c(CSCc2ccc(Cl)cc2Cl)n[nH]c1=S	Kir21 block -4.5
Cn1c(-c2ccccc2)cnc1NCc1ccc(F)cc1	Kir21 block -4.89
COc1cc([N+](=O)[O-])ccc1NC(=S)Nc1cc(C(=O)OC(C)C)cc(C(=O)OC(C)C)c1	KCNQ1 inh 6
COc1cc(CNC2CCCC2)cc(Cl)c1OCc1ccccc1F	Kir21 block -4.7
O=C(c1ccc(Cl)nc1)c1cccs1	none (no result: KCNK3 block)
O=c1c(O)c(-c2ccc3c(c2)OCO3)oc2ccccc12	KCNQ1 pot 33, hERG rescue 9.4
CCSc1nnc(NC(=O)CSc2nnc(C)c(=O)n2N)s1	none
OCCN1CCN(CC(O)COc2ccc(C34CC5CC(CC(C5)C3)C4)cc2)CC1 (stereo unspecified)	Kir21 block -4.4
CN(C)S(=O)(=O)Oc1cccc(C(=O)Nc2ccc([N+](=O)[O-])cc2)c1	none
CC(C(Sc1ccccc1N)c1ccccc1)[N+](=O)[O-] (stereo unspecified)	Kir21 block -7.2
Cc1c(C(=O)N(C)C2CCCCC2)sc2ncnc(N3CCN(c4ccccc4F)CC3)c12	none
O=C(COc1cccc(Cl)c1)Nc1ccccc1N1CCCCC1	none
CC(=O)Nc1ccc(C23CC4CC(CC(C4)C2)C3)cc1	none
CC(C)(C)OC(=O)N(CCc1ccccc1)Cc1ccccc1OCc1ccc(NC(=O)C2CCCC2)cc1	none (no result: KCNQ1 pot, KCNK9 block, hERG rescue, KCNQ1 inh, Kir21 block)
CCCCOc1ccccc1N	hERG rescue 5.9
CC(C)[C@H](NC(=O)c1ccccc1F)C(=O)OCC(=O)NC1CC1	none (no result: KCNQ1 pot, KCNK9 block, hERG rescue, KCNQ1 inh, Kir21 block)
